Converted amounts (≈) assume the structure as drawn. The source made the active and inactive calls. The rule behind the calls is not given here.
What was measured:
[1] = tested on: Staphylococcus aureus; experiment: Antimicrobial activity against exponential-phase methicillin-sensitive Staphylococcus aureus ATCC 29213 grown on nutrient-depleted CAMHB medium assessed as membrane depolarization after 30 mins using DiSC3(5) dye based fluorescence spectrophotometry; type: functional, organism-based
[2] = tested on: Staphylococcus aureus; experiment: Antimicrobial activity against stationary-phase methicillin-sensitive Staphylococcus aureus ATCC 29213 grown on nutrient-depleted CAMHB medium assessed as membrane depolarization after 30 mins using DiSC3(5) dye based fluorescence spectrophotometry; type: functional, organism-based
[3] = tested on: Staphylococcus aureus; experiment: Bactericidal activity against methicillin-sensitive Staphylococcus aureus assessed as log reduction in bacterial load within 15 to 120 mins; type: functional
[4] = tested on: Staphylococcus aureus; experiment: Bactericidal activity against stationary-phase methicillin-sensitive Staphylococcus aureus ATCC 29213 grown on nutrient-depleted CAMHB medium assessed as log reduction in bacterial count at 0.5 ug/ml after 24 hrs by time kill analysis; type: functional
[5] = tested on: Staphylococcus aureus; experiment: Bactericidal activity against exponential-phase methicillin-sensitive Staphylococcus aureus ATCC 29213 grown on nutrient-depleted CAMHB medium at 0.5 ug/ml after 24 hrs by time kill analysis; type: functional, organism-based
[6] = tested on: Staphylococcus aureus; experiment: Bactericidal activity against exponential-phase methicillin-sensitive Staphylococcus aureus ATCC 29213 grown on nutrient-depleted CAMHB medium at 16 ug/ml after 24 hrs by time kill analysis; type: functional, organism-based
[7] = tested on: Staphylococcus aureus; experiment: Bactericidal activity against exponential-phase methicillin-sensitive Staphylococcus aureus ATCC 29213 grown on nutrient-depleted CAMHB medium at 4 ug/ml after 24 hrs by time kill analysis; type: functional, organism-based
[8] = tested on: Staphylococcus aureus; experiment: Bactericidal activity against stationary-phase methicillin-resistant Staphylococcus aureus ATCC 33591 grown on nutrient-depleted CAMHB medium after 24 hrs by time kill analysis; type: functional, organism-based
Outline: (§1)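 Overnight stationary-phase cultures inoculated at ~10^7 CFU/ml into strain-matched spent CAMHB (pH 7.0, filter-sterilized). Oritavancin was kept at 0.002% polysorbate 80; daptomycin wells had 50 μg/ml CaCl2. Incubation at 37°C, 225 rpm. Samples were charcoal-quenched (25 mg/ml) before plating; points are means of duplicates. Bactericidal means ≥3-log drop at 24 h versus inoculum. ≥3 repeats.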

[9] = tested on: Staphylococcus aureus; experiment: Bactericidal activity against stationary-phase methicillin-resistant Staphylococcus aureus ATCC 33591 grown on nutrient-depleted CAMHB medium assessed as reduction in bacterial count at 0.5 ug/ml after 24 hrs by time kill analysis; type: functional; outline: as §1
[10] = tested on: Staphylococcus aureus; experiment: Antimicrobial activity against stationary-phase methicillin-sensitive Staphylococcus aureus ATCC 29213 grown on nutrient-depleted CAMHB medium assessed as membrane permeability after 30 mins by propidium iodide staining-based fluorescence spectrophotometry; type: functional, organism-based
[11] = tested on: Staphylococcus aureus; experiment: Antimicrobial activity against exponential-phase methicillin-sensitive Staphylococcus aureus ATCC 29213 grown on nutrient-depleted CAMHB medium assessed as membrane permeability after 30 mins by propidium iodide staining-based fluorescence spectrophotometry; type: functional, organism-based
[12] = tested on: Staphylococcus aureus; experiment: Bactericidal activity against exponential-phase methicillin-sensitive Staphylococcus aureus ATCC 29213 assessed as log reduction in bacterial count at 16 ug/ml within 15 mins by time kill analysis; type: functional
Outline: (§2)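 Short (2-h) time-kill of ATCC 29213 at OD600 0.005 (~10^6 CFU/ml) in 10 mM HEPES-Cl pH 7.5 with 50 μg/ml CaCl2. Exponential cells had 5 mM glucose and stationary cells none. Oritavancin was tested without polysorbate 80; viable counts were taken by serial dilution plating. Three repeats; one shown.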

[13] = tested on: Staphylococcus aureus; experiment: Bactericidal activity against exponential-phase methicillin-sensitive Staphylococcus aureus ATCC 29213 assessed as log reduction in bacterial count at 4 ug/ml within 2 hrs by time kill analysis; type: functional
[14] = tested on: Staphylococcus aureus; experiment: Bactericidal activity against stationary-phase methicillin-sensitive Staphylococcus aureus ATCC 29213 assessed as log reduction in bacterial count at 4 ug/ml within 2 hrs by time kill analysis; type: functional
[15] = tested on: Staphylococcus aureus; experiment: Bactericidal activity against stationary-phase methicillin-sensitive Staphylococcus aureus ATCC 29213 assessed as log reduction in bacterial count at 16 ug/ml within 2 hrs by time kill analysis; type: functional; outline: as §2
[16] = tested on: Staphylococcus aureus; experiment: Inhibition of cell division in stationary-phase methicillin-resistant Staphylococcus aureus ATCC 43300 assessed as absence of appearance of septal midline at 1 ug/ml by transmission electron microscopy; type: functional, organism-based
Outline: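 Stationary-phase MRSA ATCC 43300 (5 × 10^7 CFU/ml) exposed for 3 h in nutrient-depleted CAMHB. Cells were fixed in 2.5% glutaraldehyde, post-fixed in 2% osmium tetroxide and en bloc stained with uranyl acetate. Samples were ethanol-dehydrated, embedded in LR White, thin-sectioned, and stained with uranyl acetate/lead citrate. Septa were viewed by TEM at 100 kV.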

[17] = tested on: Staphylococcus aureus; experiment: Antimicrobial activity against methicillin-sensitive Staphylococcus aureus ATCC 29213 planktonic cells by broth microdilution method; type: functional
Outline: (§3)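 Planktonic MIC read in the MBEC system against cells shed from 24-h peg biofilms (grown in tryptic soy broth, 37°C, 150 rpm), after 24-h exposure to serially diluted drug in CAMHB without polysorbate 80. Ranges come from ≥3 independent experiments.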

[18] = tested on: Staphylococcus aureus; experiment: Antimicrobial activity against methicillin-resistant Staphylococcus aureus ATCC 33591 planktonic cells by broth microdilution method; type: functional; outline: as §3
[19] = tested on: Staphylococcus aureus; experiment: Antimicrobial activity against vancomycin-resistant Staphylococcus aureus isolate VRS5 planktonic cells by broth microdilution method; type: functional; outline: as §3
[20] = tested on: Staphylococcus aureus; experiment: Antimicrobial activity against methicillin-sensitive Staphylococcus aureus ATCC 29213 assessed as inhibition of bacterial biofilm formation after 1 hr by serial dilution method; type: functional
[21] = tested on: Staphylococcus aureus; experiment: Antimicrobial activity against methicillin-sensitive Staphylococcus aureus ATCC 29213 assessed as inhibition of biofilm formation after 24 hrs by serial dilution method; type: functional
Outline: (§4)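 24-h biofilms grown on MBEC peg lids from 10^7 CFU/ml inocula in tryptic soy broth at 37°C, 150 rpm. After a saline wash, pegs were exposed for 24 h to serially diluted drug in CAMHB with no polysorbate 80. Pegs were washed, sonicated 5 min into CAMHB recovery plates and incubated 24 h; MBEC is the lowest sterilizing concentration. Ranges come from ≥3 independent experiments.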

[22] = tested on: Staphylococcus aureus; experiment: Antimicrobial activity against methicillin-resistant Staphylococcus aureus ATCC 33591 assessed as inhibition of biofilm formation after 24 hrs by serial dilution method; type: functional; outline: as §4
[23] = tested on: Staphylococcus aureus; experiment: Bactericidal activity against stationary-phase vancomycin-resistant Staphylococcus aureus isolate VRS5 after 24 hrs by time kill analysis; type: functional, organism-based; outline: as §1
[24] = tested on: Homo sapiens; experiment: fCmin in human at 200 […]; type: ADME, organism-based; conditions: in vivo
[25] = tested on: Staphylococcus aureus; experiment: Antimicrobial activity against 4.6 X 10^6 CFU/peg methicillin-susceptible Staphylococcus aureus ATCC 29213 planktonic cells by broth microdilution method
[26] = tested on: Staphylococcus aureus; experiment: Antimicrobial activity against 4.6 X 10^6 CFU/peg methicillin-susceptible Staphylococcus aureus ATCC 29213 assessed as inhibition of biofilm formation after 24 hrs by serial dilution method
[27] = tested on: Staphylococcus aureus; experiment: Bactericidal activity against stationary-phase vancomycin-resistant Staphylococcus aureus isolate VRS5 grown on nutrient-depleted CAMHB medium assessed as log reduction in bacterial count at 4 ug/ml after 24 hrs by time kill analysis

Compound: CN[C@H](CC(C)C)C(=O)N[C@H]1C(=O)N[C@@H](CC(N)=O)C(=O)N[C@H]2C(=O)N[C@H]3C(=O)N[C@H](C(=O)N[C@H](C(=O)O)c4cc(O)cc(O)c4-c4cc3ccc4O)[C@H](O[C@H]3C[C@](C)(N)[C@@H](O)[C@H](C)O3)c3ccc(c(Cl)c3)Oc3cc2cc(c3O[C@@H]2O[C@H](CO)[C@@H](O)[C@H](O)[C@H]2O[C@H]2C[C@](C)(NCc3ccc(-c4ccc(Cl)cc4)cc3)[C@@H](O)[C@H](C)O2)Oc2ccc(cc2Cl)[C@H]1O [ORITAVANCIN]
- Activity [1]: Dose-dependent effect
- Activity [2]: Dose-dependent effect
- FC [3]: >=3
- FC [4]: 2.9
- Activity [5]: Active
- Activity [6]: Active
- Activity [7]: Active
- Activity [8]: Dose-dependent effect
- fold change (FC) [9]: 0.4
- Activity [10]: Dose-dependent effect
- Activity [11]: Dose-dependent effect
- FC [12]: 3.2
- FC [13]: 2.9
- FC [14]: 0.9
- FC [15]: 1.5
- inhibition [16]: Active
- MIC [17]: 2 mg/L (≈ 1.12 µM)
- MIC [18]: 0.5 mg/L (≈ 0.279 µM)
- MIC [19]: 2 mg/L (≈ 1.12 µM)
- MBEC [20]: 4 µg/mL
- MBEC [21]: 2 µg/mL
- MBEC [22]: 0.5 µg/mL
- Activity [23]: Dose-dependent effect
- fCmin [24]: 0.5 µg/mL
- MIC [25]: 4 mg/L (≈ 2.23 µM)
- MBEC [26]: 8 µg/mL
- FC [27]: 2.2
